Activity calls are given as the source filed them. The rule behind the calls is not given here.
Tests used:
[1] = biological target: Bacterial DNA-directed RNA polymerase (Bacteria) (UniProt P0A8V2+P0A7Z4+P0A8T7+P0A800); assay: Inhibition of Escherichia coli DNA-dependent RNA polymerase assessed as [3H]UMP incorporation into RNA using calf thymus DNA at 0.12 mM by liquid scintillation counting; type: protein-complex assay
In short: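 E. coli RNA polymerase purified through a high-salt glycerol gradient step, 87 units/ml. Mix: 56 mM Tris-HCl pH 7.8, 1.6 mM MnCl2, 150 mM KCl, 1.6 mM β-mercaptoethanol, 0.6 mM each GTP/ATP/CTP, 0.15 mM [5-3H]-UTP, 0.12 mM P/l calf thymus DNA, drug at 0.12 mM. Started with enzyme at 37°C and sampled over time. TCA-insoluble RNA collected on filters and scintillation counted.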

[2] = Dissociation constant, pKa of the compound; type: physicochemical
Salmonidae [3] = assay: Binding affinity to salmon sperm DNA assessed as first order dissociation rate at pH 6.2 by stop-flow technique in presence of 21 mM Na+ ionic strength
In short: (§1)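 Salmon sperm DNA–drug complex preformed without SDS at 6 μM drug and 0.36 mM DNA P/l. Dissociation was started by mixing with 0.2% SDS and followed at 480 nm by stop-flow at 15°C. Buffers were 10 mM MES at pH 6.2 and 1 mM PIPES at pH 7.8, with Na+ set by NaCl. First-order k (sec⁻¹) was taken from rate plots over ≥2.5 half-lives.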

[4] = Retardation factor of the compound in 10% methanol-chloroform by TLC; type: physicochemical
Salmonidae [5] = assay: Binding affinity to salmon sperm DNA assessed as first order dissociation rate at pH 6.2 by stop-flow technique in presence of 5 mM Na+ ionic strength; in short: as §1
Salmonidae [6] = assay: Binding affinity to salmon sperm DNA assessed as first order dissociation rate at pH 7.8 by stop-flow technique in presence of 201 mM Na+ ionic strength; in short: as §1
Salmonidae [7] = assay: Binding affinity to salmon sperm DNA assessed as first order dissociation rate at pH 7.8 by stop-flow technique in presence of 1 mM Na+ ionic strength; in short: as §1
Salmonidae [8] = assay: Binding affinity to salmon sperm DNA assessed as first order dissociation rate at pH 7.8 by stop-flow technique in presence of 21 mM Na+ ionic strength; in short: as §1
P388 = assay: Antitumor activity against mouse P388 cells allografted in mouse assessed as tumor growth inhibition at 0.25 to 10 mg/kg; type: functional, organism-based
In short: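 Screened by the NCI Drug Research and Development Branch against P388 lymphocytic leukemia in mice. Dosing was daily at 0.25-10.0 mg/kg, given by peritoneal injection in water.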

[9] = Dissociation constant, pKa of the compound in 20% EtOH/H2O; type: physicochemical
[10] = Solubility of the compound in H2O at pH >7; type: physicochemical

Bacterial DNA-directed RNA polymerase (Bacteria), sequence (P0A7Z4 whole entry partner): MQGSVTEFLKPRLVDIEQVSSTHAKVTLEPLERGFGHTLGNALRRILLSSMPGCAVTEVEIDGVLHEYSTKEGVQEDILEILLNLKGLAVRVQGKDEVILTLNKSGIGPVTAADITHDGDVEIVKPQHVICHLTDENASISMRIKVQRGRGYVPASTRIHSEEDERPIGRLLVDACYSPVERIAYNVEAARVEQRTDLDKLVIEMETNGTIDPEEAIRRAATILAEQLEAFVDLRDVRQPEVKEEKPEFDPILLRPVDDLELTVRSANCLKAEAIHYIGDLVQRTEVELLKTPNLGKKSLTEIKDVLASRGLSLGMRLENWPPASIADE
Bacterial DNA-directed RNA polymerase (Bacteria), sequence (P0A800 2-91 partner limits assumed): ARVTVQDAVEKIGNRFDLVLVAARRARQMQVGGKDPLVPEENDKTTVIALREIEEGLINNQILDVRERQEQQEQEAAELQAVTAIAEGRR
Bacterial DNA-directed RNA polymerase (Bacteria), sequence (P0A8T7 whole entry partner): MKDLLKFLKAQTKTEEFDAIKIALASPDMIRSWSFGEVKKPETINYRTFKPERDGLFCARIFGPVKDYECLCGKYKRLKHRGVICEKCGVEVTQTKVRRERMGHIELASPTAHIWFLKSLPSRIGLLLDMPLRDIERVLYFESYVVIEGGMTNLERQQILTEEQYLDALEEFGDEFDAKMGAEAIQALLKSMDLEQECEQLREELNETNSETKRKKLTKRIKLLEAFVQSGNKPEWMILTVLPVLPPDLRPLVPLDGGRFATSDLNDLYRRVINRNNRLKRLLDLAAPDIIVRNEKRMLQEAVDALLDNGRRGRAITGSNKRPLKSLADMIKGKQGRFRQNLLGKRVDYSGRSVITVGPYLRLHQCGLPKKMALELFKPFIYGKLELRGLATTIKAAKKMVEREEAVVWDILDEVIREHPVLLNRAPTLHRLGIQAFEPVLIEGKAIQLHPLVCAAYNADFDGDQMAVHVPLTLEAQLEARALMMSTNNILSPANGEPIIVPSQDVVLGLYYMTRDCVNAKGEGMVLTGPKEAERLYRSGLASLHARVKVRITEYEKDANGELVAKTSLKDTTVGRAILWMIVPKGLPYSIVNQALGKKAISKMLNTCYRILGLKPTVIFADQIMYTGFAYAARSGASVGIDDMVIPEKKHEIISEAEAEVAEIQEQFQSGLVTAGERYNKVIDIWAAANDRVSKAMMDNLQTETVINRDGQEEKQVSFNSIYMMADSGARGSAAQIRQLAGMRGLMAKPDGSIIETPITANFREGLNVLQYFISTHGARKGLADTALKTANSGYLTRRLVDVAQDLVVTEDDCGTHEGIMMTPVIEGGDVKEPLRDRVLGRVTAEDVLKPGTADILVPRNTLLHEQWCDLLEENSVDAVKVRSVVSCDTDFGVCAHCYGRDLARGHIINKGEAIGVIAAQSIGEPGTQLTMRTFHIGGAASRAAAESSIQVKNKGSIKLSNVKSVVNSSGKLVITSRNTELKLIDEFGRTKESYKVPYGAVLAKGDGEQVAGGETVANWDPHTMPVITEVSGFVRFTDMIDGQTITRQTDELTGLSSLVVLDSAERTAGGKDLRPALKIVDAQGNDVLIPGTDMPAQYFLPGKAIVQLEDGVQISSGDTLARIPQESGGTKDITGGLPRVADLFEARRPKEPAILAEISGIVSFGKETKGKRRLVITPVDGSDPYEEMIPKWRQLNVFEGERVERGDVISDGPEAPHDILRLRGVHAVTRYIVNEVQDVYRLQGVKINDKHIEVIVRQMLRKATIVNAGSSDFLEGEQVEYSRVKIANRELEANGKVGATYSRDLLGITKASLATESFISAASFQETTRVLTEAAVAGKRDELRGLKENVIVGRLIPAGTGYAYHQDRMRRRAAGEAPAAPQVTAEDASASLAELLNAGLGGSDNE
Bacterial DNA-directed RNA polymerase (Bacteria), sequence (P0A8V2 whole entry): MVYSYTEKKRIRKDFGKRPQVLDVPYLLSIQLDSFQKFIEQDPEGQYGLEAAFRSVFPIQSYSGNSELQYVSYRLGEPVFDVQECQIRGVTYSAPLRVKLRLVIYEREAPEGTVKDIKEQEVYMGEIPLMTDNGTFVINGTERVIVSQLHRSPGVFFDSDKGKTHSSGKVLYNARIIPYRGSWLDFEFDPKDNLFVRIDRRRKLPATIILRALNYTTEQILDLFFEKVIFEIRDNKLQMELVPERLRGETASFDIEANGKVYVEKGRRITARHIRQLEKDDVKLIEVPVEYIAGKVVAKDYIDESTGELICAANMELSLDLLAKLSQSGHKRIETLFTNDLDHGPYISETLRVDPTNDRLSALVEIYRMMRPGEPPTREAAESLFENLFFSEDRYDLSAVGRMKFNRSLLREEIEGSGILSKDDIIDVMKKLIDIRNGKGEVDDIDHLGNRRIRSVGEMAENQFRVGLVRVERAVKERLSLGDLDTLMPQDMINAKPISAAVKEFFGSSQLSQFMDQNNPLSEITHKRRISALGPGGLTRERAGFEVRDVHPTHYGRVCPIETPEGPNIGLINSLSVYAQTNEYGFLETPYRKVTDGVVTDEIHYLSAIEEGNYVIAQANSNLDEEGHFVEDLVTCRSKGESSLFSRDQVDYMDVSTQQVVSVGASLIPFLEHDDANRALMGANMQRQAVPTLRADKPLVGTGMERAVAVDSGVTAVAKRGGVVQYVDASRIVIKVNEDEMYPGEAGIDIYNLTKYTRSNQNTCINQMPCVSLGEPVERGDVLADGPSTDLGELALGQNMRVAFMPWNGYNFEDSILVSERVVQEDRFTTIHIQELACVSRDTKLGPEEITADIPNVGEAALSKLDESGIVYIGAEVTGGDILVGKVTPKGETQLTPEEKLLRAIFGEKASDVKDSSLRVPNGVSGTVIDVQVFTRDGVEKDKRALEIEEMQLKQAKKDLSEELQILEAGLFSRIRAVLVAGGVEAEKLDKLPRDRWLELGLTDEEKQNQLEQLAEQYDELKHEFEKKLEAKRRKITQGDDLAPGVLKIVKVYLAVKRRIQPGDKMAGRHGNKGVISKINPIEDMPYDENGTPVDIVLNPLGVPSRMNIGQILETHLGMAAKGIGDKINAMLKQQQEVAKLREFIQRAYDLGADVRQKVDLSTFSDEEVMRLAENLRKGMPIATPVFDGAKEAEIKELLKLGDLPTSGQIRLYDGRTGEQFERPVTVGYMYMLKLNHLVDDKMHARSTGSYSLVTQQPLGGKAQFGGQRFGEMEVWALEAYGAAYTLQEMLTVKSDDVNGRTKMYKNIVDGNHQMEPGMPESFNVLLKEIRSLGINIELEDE

**Q.** With COc1cccc2c1C(=O)c1c(O)c3c(c(O)c1C2=O)C[C@@](O)(C(C)=O)C[C@@H]3O[C@H]1C[C@H](N)[C@H](O)[C@H](C)O1.Cl [DAUNORUBICIN HYDROCHLORIDE] as the compound, how does the inhibition [1] read?
**A.** Its inhibition is “Active”.

**Q.** What about the pKa [2] of the same compound?
**A.** The pKa was 8.99.

**Q.** And the K (Salmonidae [3])?
**A.** The K was 0.98 s⁻¹.

**Q.** What about the Rf [4] of the same compound?
**A.** The Rf was 0.17.

**Q.** What about the K (Salmonidae [5]) of the same compound?
**A.** Its K is 0.98 s⁻¹.

**Q.** And the K (Salmonidae [6])?
**A.** Its K is 2.88 s⁻¹.

**Q.** What about the K (Salmonidae [7]) of the same compound?
**A.** Its K is 1.37 s⁻¹.

**Q.** What about the K (Salmonidae [8]) of the same compound?
**A.** Its K is 1.57 s⁻¹.

**Q.** And the TGI (P388)?
**A.** The TGI was “Active”.

**Q.** For COc1cccc2c1C(=O)c1c(O)c3c(c(O)c1C2=O)C[C@@](O)(C(C)=O)C[C@@H]3O[C@H]1C[C@H](NC(=O)CN(C)C)[C@H](O)[C@H](C)O1, which inhibition [1] is on record?
**A.** The inhibition was “Active”.

**Q.** And the pKa [2]?
**A.** The pKa was 7.35.

**Q.** What about the Rf [4] of the same compound?
**A.** The Rf was 0.68.

**Q.** What about the TGI (P388) of the same compound?
**A.** Its TGI is “Active”.

**Q.** Which results are given for COc1cccc2c1C(=O)c1c(O)c3c(c(O)c1C2=O)C[C@@](O)(C(C)=O)C[C@@H]3O[C@H]1C[C@H](NC(=O)CNC(=O)CN(C)C)[C@H](O)[C@H](C)O1?
**A.** inhibition [1]: Active; pKa [2]: 7.39; TGI (P388): Active

**Q.** Which results are given for CCCN(CCC)CC(=O)N[C@H]1C[C@H](O[C@H]2C[C@](O)(C(C)=O)Cc3c(O)c4c(c(O)c32)C(=O)c2c(OC)cccc2C4=O)O[C@@H](C)[C@H]1O?
**A.** pKa [9]: 7.2; solubility [10]: Insoluble; TGI (P388): inactive

Source: ChEMBL document CHEMBL3272314, “Sturcture-activity relationship of daunorubicin and its peptide derivatives” (J Med Chem, 1976)
